The source of these data is ChEMBL document CHEMBL4152271, “Polypharmacological profile of 1,2-dihydro-2-oxo-pyridine-3-carboxamides in the endocannabinoid system” (Eur J Med Chem, 2018).

The source made the active and inactive calls. The calls are words filed in the database; no cut-off is given here.

In the first experiment the target is T1, Monoglyceride lipase (Homo sapiens, UniProt Q99685).
T1 sequence (Q99685 whole entry): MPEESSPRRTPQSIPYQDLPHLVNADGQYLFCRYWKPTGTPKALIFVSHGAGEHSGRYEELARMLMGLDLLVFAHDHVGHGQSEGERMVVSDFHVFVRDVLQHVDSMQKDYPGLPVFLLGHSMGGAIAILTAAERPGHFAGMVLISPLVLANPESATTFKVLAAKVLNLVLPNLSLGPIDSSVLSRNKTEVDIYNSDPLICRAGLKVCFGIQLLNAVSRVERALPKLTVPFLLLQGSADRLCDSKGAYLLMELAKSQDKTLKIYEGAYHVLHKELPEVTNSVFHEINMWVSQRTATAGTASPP
Kind of experiment: Inhibition of MAGL in human U937 cells using 2-OG containing […] as substrate preincubated for 30 mins followed by substrate addition and measured after 15 mins by liquid scintillation spectroscopic method. Format: cell-based. Put shortly: (§1)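 U937 cell homogenate (100 µg) in 10 mM Tris-HCl, 1 mM EDTA, pH 8, 0.1% fatty acid-free BSA. Compound at 10 µM screening concentration, 30 min at 37 °C. FAAH: 100 nM AEA with 1 nM [³H]AEA tracer. MAGL: 1 µM 2-OG with 1 nM tritiated tracer. Both 15 min at 37 °C, stopped with CHCl₃:MeOH (1:1), aqueous phase counted.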
Regarding `O=C(NC1CCCCCC1)c1c(-c2ccccc2)c(-c2ccccc2)cn(Cc2ccc(F)cc2)c1=O`, the IC50 (commonly the concentration needed to halve the response being measured) is greater than 10 µM.
Same read-out and setting: the figure for `Cc1ccn(Cc2ccc(F)cc2)c(=O)c1C(=O)NC1CCCCCC1` is greater than 10 µM.

In the next experiment the target is T2, Cannabinoid receptor 1 (Homo sapiens, UniProt P21554). The experiment in a line: Displacement of [3H]-CP55940 from human CB1 receptor expressed in CHO cell membranes after 90 mins.
T2 sequence (P21554 whole entry): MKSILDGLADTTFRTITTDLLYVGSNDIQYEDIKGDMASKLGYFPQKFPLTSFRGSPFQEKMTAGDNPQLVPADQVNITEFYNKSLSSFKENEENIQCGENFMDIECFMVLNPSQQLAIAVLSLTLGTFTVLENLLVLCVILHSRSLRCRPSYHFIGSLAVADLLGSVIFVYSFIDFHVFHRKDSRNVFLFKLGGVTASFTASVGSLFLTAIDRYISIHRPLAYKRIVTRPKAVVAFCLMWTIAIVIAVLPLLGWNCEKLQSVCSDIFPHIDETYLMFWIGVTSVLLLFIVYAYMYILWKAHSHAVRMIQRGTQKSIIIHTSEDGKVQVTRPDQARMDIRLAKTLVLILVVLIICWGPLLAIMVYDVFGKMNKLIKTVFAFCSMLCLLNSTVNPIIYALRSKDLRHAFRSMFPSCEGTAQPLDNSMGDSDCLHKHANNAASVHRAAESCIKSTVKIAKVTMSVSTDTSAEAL
Regarding `O=C(NC1CCCCCC1)c1c(-c2ccccc2)c(-c2ccccc2)cn(Cc2ccc(F)cc2)c1=O`, the inhibition constant (Ki) (as a rule, a dissociation constant, usually derived from enzyme kinetics or from competition with a known ligand) was greater than 10 µM.
On the same count and under the same terms, the figure for `Cc1ccn(Cc2ccc(F)cc2)c(=O)c1C(=O)NC1CCCCCC1` is 0.0117 µM.

For the next experiment, the target named is T3, Cannabinoid receptor 2 (Homo sapiens, UniProt P34972). Kind of experiment: Displacement of [3H]-CP55940 from human CB2 receptor expressed in CHO cell membranes after 90 mins. Put shortly: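 Membranes expressing hCB1 or hCB2 (stably transfected CHO) in 50 mM Tris-HCl, 2.5 mM EDTA, 5 mM MgCl₂, 0.5% fatty acid-free BSA, pH 7.4. Nonspecific binding with 10 µM […]. GF/B filtration, radioactivity counted, Ki derived. Mean ± SD, at least 3 experiments in triplicate.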
T3 sequence (P34972 whole entry): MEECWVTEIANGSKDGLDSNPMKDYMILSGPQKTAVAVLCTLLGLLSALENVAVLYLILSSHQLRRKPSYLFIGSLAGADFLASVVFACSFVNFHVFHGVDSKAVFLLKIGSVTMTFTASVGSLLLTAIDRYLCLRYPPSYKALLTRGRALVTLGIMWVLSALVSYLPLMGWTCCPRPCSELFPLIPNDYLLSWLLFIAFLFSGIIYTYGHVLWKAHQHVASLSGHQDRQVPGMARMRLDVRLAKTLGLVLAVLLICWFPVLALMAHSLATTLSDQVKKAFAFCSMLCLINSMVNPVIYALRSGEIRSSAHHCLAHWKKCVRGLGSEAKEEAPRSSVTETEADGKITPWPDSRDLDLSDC
On the technique in general: In a radioligand displacement assay an active substance lowers the binding of a labelled ligand.
For `O=C(NC1CCCCCC1)c1c(-c2ccccc2)c(-c2ccccc2)cn(Cc2ccc(F)cc2)c1=O`, the inhibition constant (Ki) is greater than 10 µM.
The same measure, in the same setting: the figure for `Cc1ccn(Cc2ccc(F)cc2)c(=O)c1C(=O)NC1CCCCCC1` is 0.0059 µM.

The species entered for another experiment is Homo sapiens. The experiment in a line: Selectivity ratio of Ki for human CB1 receptor to Ki for human CB2 receptor. Put shortly:
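Membranes expressing hCB1 or hCB2 (stably transfected CHO) in 50 mM Tris-HCl, 2.5 mM EDTA, 5 mM MgCl₂, 0.5% fatty acid-free BSA, pH 7.4. Incubated with compound and 0.5 nM [³H]CP55,940 for 90 min at 30 °C. Nonspecific binding with 10 µM […]. GF/B filtration, radioactivity counted, Ki derived. Mean ± SD, at least 3 experiments in triplicate.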
In the case of `O=C(NC1CCCCCC1)c1c(-c2ccccc2)c(-c2ccccc2)cn(Cc2ccc(F)cc2)c1=O`, the Ratio Ki lay in the range of 2 to 54.
As for `Cc1ccn(Cc2ccc(F)cc2)c(=O)c1C(=O)NC1CCCCCC1`, the Ratio Ki fell in the range of 2 to 54.

For the next experiment, the target named is T2, Cannabinoid receptor 1. Kind of experiment: Agonist activity at human CB1 receptor expressed in CHO cell membranes after 90 mins by [35S]GTPgammaS binding assay. Format: functional, cell-based. On the technique in general: GTPγS is a poorly hydrolysed GTP analogue; its binding reports G protein activation.
With `Cc1ccn(Cc2ccc(F)cc2)c(=O)c1C(=O)NC1CCCCCC1`, a half-maximal effect (EC50) was put at 0.069 µM. This lies in the double-digit nanomolar range.

A further experiment addresses T3, Cannabinoid receptor 2. Kind of experiment: Agonist activity at human CB2 receptor expressed in CHO cell membranes after 90 mins by [35S]GTPgammaS binding assay. Format: functional. Put shortly:
(§2)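 Membranes (5 µg) of hCB2-expressing cells in 50 mM Tris-HCl, 3 mM MgCl₂, 0.2 mM EDTA, 100 mM NaCl, 0.5% fatty acid-free BSA, pH 7.4, with 10 µM GDP and 0.1 nM [³⁵S]GTPγS. Kept on ice, started by vehicle or compound, 90 min at 30 °C. Nonspecific binding with 10 µM GTPγS. Filtered on GF/B, radioactivity counted. At least three experiments in triplicate, mean ± SD.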
For `Cc1ccn(Cc2ccc(F)cc2)c(=O)c1C(=O)NC1CCCCCC1`, the EC50 (as a rule, the midpoint of the concentration-response curve) came to 0.0019 µM.

A further experiment addresses T3, Cannabinoid receptor 2. The experiment in a line: Agonist activity at human CB2 receptor expressed in CHO cell membranes after 90 mins by [35S]GTPgammaS binding assay relative to control. Format: functional. An outline of the steps:
as §2
On to `Cc1ccn(Cc2ccc(F)cc2)c(=O)c1C(=O)NC1CCCCCC1`, for which the maximal response (Emax) (commonly the size of the effect at its maximum, as opposed to the concentration needed) stood at 128%.

The target in another experiment is T4, Fatty-acid amide hydrolase 1 (Homo sapiens, UniProt O00519).
T4 sequence (O00519 whole entry): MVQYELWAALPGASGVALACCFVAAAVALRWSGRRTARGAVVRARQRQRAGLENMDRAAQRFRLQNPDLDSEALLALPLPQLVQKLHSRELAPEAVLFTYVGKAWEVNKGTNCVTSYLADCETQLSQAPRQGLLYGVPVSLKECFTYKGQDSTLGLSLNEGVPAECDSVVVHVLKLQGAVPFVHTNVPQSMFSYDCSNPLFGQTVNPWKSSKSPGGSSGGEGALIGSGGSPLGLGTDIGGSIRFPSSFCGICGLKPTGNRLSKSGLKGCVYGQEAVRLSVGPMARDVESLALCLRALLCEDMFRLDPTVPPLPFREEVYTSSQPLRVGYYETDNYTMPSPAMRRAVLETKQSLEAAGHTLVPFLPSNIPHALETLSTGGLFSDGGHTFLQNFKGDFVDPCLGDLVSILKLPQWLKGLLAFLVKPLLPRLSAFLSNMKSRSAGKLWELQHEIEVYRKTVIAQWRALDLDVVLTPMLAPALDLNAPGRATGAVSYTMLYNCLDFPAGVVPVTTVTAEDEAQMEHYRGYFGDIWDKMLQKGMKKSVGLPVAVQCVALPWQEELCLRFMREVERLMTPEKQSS
Kind of experiment: Inhibition of FAAH in human U937 cells using AEA containing [ethanolamine-1-3H]AEA as substrate preincubated for 30 mins followed by substrate addition and measured after 15 mins by liquid scintillation spectroscopic method. Format: cell-based. Put shortly:
as §1
With `O=C(NC1CCCCCC1)c1c(-c2ccccc2)c(-c2ccccc2)cn(Cc2ccc(F)cc2)c1=O`, the IC50 is greater than 10 µM.
The same measure, in the same setting: the result for `Cc1ccn(Cc2ccc(F)cc2)c(=O)c1C(=O)NC1CCCCCC1` reads 8.8 µM.

The target of another experiment is T5, Monoacylglycerol lipase ABHD6 (Homo sapiens, UniProt Q9BV23).
T5 sequence (Q9BV23 whole entry): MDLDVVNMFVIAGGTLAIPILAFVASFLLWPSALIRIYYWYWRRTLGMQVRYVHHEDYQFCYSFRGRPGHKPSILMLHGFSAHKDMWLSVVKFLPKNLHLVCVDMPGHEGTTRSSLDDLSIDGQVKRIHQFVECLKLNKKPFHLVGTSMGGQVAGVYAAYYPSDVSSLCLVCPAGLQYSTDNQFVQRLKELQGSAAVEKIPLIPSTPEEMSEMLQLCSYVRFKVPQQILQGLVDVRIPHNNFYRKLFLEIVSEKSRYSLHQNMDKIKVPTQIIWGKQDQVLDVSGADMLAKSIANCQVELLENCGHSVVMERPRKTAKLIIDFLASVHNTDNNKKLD
Kind of experiment: Inhibition of human ABHD6 expressed in HEK293 cells using 2-OG as substrate preincubated for 30 mins followed by substrate addition and measured after 5 mins by liquid scintillation spectroscopic method. Format: cell-based. Put shortly: (§3)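 Homogenate (40 µg) of HEK293 cells stably transfected with hABHD6 or hABHD12, compound preincubated 30 min at 37 °C in […], 0.1% BSA, pH 7.6. DMSO vehicle; WWL70 10 µM or THL 20 µM as positive controls. 10 µM 2-OG added for 5 min at 37 °C, stopped with CHCl₃:MeOH. Aqueous phase counted; no-enzyme blanks and non-transfected HEK293 hydrolysis subtracted.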
Regarding `O=C(NC1CCCCCC1)c1c(-c2ccccc2)c(-c2ccccc2)cn(Cc2ccc(F)cc2)c1=O`, the IC50 was greater than 10 µM.
`Cc1ccn(Cc2ccc(F)cc2)c(=O)c1C(=O)NC1CCCCCC1` gave a concentration for half-maximal inhibition (IC50) greater than 10 µM.

The target of a further experiment is T6, Lysophosphatidylserine lipase ABHD12 (Homo sapiens, UniProt Q8N2K0).
T6 sequence (Q8N2K0 whole entry): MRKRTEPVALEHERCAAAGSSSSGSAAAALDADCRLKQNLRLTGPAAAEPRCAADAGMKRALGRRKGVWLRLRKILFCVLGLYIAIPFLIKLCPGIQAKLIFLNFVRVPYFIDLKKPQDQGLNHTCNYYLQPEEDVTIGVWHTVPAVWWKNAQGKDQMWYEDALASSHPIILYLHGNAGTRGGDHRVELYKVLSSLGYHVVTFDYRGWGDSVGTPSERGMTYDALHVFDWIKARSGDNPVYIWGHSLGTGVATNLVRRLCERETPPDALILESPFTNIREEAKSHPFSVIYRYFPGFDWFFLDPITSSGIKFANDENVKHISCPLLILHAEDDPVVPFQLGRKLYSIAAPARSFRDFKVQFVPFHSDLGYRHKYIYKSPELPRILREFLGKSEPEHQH
The experiment in a line: Inhibition of human ABHD12 expressed in HEK293 cells using 2-OG as substrate preincubated for 30 mins followed by substrate addition and measured after 5 mins by liquid scintillation spectroscopic method. Format: cell-based. An outline of the steps: as §3
Turning to `O=C(NC1CCCCCC1)c1c(-c2ccccc2)c(-c2ccccc2)cn(Cc2ccc(F)cc2)c1=O`, the half-inhibitory concentration (IC50) is greater than 10 µM.
Same read-out and setting: the figure for `Cc1ccn(Cc2ccc(F)cc2)c(=O)c1C(=O)NC1CCCCCC1` is greater than 10 µM.

A further experiment concerns U-937. The experiment in a line: Inhibition of [ethanolamine-1-3H]AEA/unlabeled AEA uptake in human U937 cells preincubated for 15 mins followed by [ethanolamine-1-3H]AEA/unlabeled AEA addition and measured after 15 mins by scintillation counting method. Format: functional, cell-based. An outline of the steps:
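Intact U937 cells (0.5x10⁶ per sample) in RPMI, preincubated with compound for 15 min at 37 °C. Then 1 nM [ethanolamine-1-³H]AEA plus unlabeled AEA (final 100 nM) added for 15 min. Stopped by rapid filtration and ice-cold PBS/1% BSA washes, radioactivity counted. At least three experiments in triplicate, mean ± SD.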
Consider `O=C(NC1CCCCCC1)c1c(-c2ccccc2)c(-c2ccccc2)cn(Cc2ccc(F)cc2)c1=O`, for which the 50% inhibitory concentration (IC50) is greater than 10 µM.
Molecule `Cc1ccn(Cc2ccc(F)cc2)c(=O)c1C(=O)NC1CCCCCC1` gave an IC50 of 1.8 µM.

Another experiment relates to U-937. Kind of experiment: Cytotoxicity against human U937 cells assessed as decrease in cell viability at 0.6 to 40 uM after 48 hrs by MTT assay. Format: functional, cell-based. Put shortly: (§4)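 U251MG (EMEM, 10% FBS) or U937 (RPMI 1640, 10% FBS) cells plated at 4x10³/well for 24h, then exposed to compounds (0–40 µM) for 48 h at 37°C. MTT reduction, formazan read at 595 nm. Viability as % of untreated control. Five independent experiments in triplicate, mean ± SD, ANOVA with Bonferroni.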
With `Cc1ccn(Cc2ccc(F)cc2)c(=O)c1C(=O)NC1CCCCCC1`, the result was Active.

Another experiment deals with U-251. Kind of experiment: Cytotoxicity against human U251MG cells assessed as decrease in cell viability at 0.6 to 40 uM after 48 hrs by MTT assay. Format: functional, cell-based. Put shortly:
as §4
For the molecule `Cc1ccn(Cc2ccc(F)cc2)c(=O)c1C(=O)NC1CCCCCC1`, the outcome was inactive.
